The values below come from publication PMC7126824 (European Journal of Medicinal Chemistry, 2011).

Assay [1] relates to MDCK, HEL, CrFK, HeLa and CEM cells. The assay is described as follows: Cytostatic activity over the cell culture panel of Table 4. It counts as cell-based. The settings on record: read-out: IC50, range over the cell cultures.
The subject of assay [2] is CEM (human lymphocyte) cells. Description: Cytostatic activity: inhibition of tumor cell proliferation. It counts as cell-based. The settings on record: read-out: IC50 (50% inhibitory concentration). The procedure, abridged:
(§1)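 Exponentially growing tumour cells were seeded in 96-well plates with a range of test-compound concentrations: CEM lymphocytes at 75,000 cells/well for 3 days, HeLa cervix carcinoma cells at 20,000 cells/well for 4 days. Viable cells were counted with a Coulter counter. The 50% value is the concentration inhibiting tumour cell proliferation by 50%.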

Assay [3] deals with HeLa (human cervix carcinoma) cells. The description is as above. Type of assay: cell-based. The settings on record: read-out: IC50 (50% inhibitory concentration). A digest of the protocol:
as §1

In assay [4] the test system is HEL (human lung fibroblast) cells. The assay is described as follows: Cytostatic activity: inhibition of cell proliferation. Type of assay: cell-based. The settings on record: read-out: IC50 (50% inhibitory concentration).
For another assay, the system named is HCMV AD-169 strain. The assay is described as follows: Antiviral assay: inhibition of virus-induced cytopathicity in HEL cell cultures. It counts as cell-based, human cytomegalovirus. As to conditions: Human betaherpesvirus 5, AD169, HEL, read-out: EC50 against HCMV AD-169 strain. Background: Damage to the host cells serves as the signal in cytopathic effect assays.

The next assay has as its system HCMV Davis strain. Described as above. Type of assay: cell-based, human cytomegalovirus. As to conditions: Human betaherpesvirus 5, HEL, read-out: EC50 against HCMV Davis strain.

Read-outs that look alike come from different tables or passages of the source.

In the case of `S=C(NN=Cc1ccc(Cl)s1)Nc1ccccc1` [Compound 2, 5-Chlorothiophene-2-carboxaldehyde-N(4)phenyl thiosemicarbazone], the IC50 in assay [1] is 7.1 to 57.8 µM; in assay [2] (Homo sapiens, CCRF-CEM), 10 µM; in assay [3], 7.1 µM; in assay [4], 10.4 µM.
As for `N.N.[Cl][Pt][Cl]` [cisplatinum, reference compound], in assay [2] (CEM cells), the IC50 is 2.2 µM.
In the case of `Nc1nc(O)c2ncn(COC(CO)CO)c2n1` [ganciclovir], the results for the EC50 in the assay with HCMV AD-169 strain and in the assay with HCMV Davis strain were 5 µM and 3.4 µM, respectively.
